Source: ChEMBL document CHEMBL1123067, “Evaluation of the brain-specific delivery of radioiodinated (iodophenyl)alkyl-substituted amines coupled to a dihydropyridine carrier” (J Med Chem, 1985)
Each block holds one compound with its values, some of them ahead of it.

Key:
Type in all cases: ADME, organism-based
Rattus norvegicus [1] = experiment: Distribution of radioactivity in blood tissues of Sprague-Dawley rats after 60 min injecton by intravenously; 0.49-0.58; settings: in vivo, iv, 1 h
How it was run: (§1)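 Female Sprague-Dawley rats, 10–12 weeks old (170–200 g), fed ad libitum. The ¹²⁵I-labelled agent was dissolved in minimal Me2SO, diluted with saline to a final 20% Me2SO, filtered (0.22 μm), and injected into a lateral tail vein under ether anaesthesia. Tissues were counted against samples of the injected solution and expressed as % injected dose/g (mean, range). Brain/blood ratio is from the means.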

Rattus norvegicus [2] = experiment: Distribution of radioactivity in lung tissues of Sprague-Dawley rats after 30 min injecton by intravenously; 0.6-0.66; settings: in vivo, iv, 0.5 h
Rattus norvegicus [3] = experiment: Distribution of radioactivity in heart tissues of Sprague-Dawley rats after 60 min injecton by intravenously; 0.22-0.29; settings: in vivo, iv, 1 h
Rattus norvegicus [4] = experiment: Distribution of radioactivity in liver tissues of Sprague-Dawley rats after 15 min injecton by intravenously; 1.37-1.74; settings: in vivo, iv, 0.25 h
Rattus norvegicus [5] = experiment: Distribution of radioactivity in brain tissues of Sprague-Dawley rats after 15 min injecton by intravenously; 0.34-0.5; settings: in vivo, iv, 0.25 h; how it was run: as §1
Rattus norvegicus [6] = experiment: Distribution of radioactivity in kidney tissues of Sprague-Dawley rats after 5 min injecton by intravenously; 0.62-1.13; settings: in vivo, iv
Rattus norvegicus [7] = experiment: Distribution of radioactivity in lung tissues of Sprague-Dawley rats after 5 min injecton by intravenously; 0.54-1.07; settings: in vivo, iv
Rattus norvegicus [8] = experiment: Distribution of radioactivity in liver tissues of Sprague-Dawley rats after 60 min injecton by intravenously; 1.36-1.74; settings: in vivo, iv, 1 h
Rattus norvegicus [9] = experiment: Distribution of radioactivity in heart tissues of Sprague-Dawley rats after 5 min injecton by intravenously; 0.39-0.74; settings: in vivo, iv
Rattus norvegicus [10] = experiment: Distribution of radioactivity in heart tissues of Sprague-Dawley rats after 30 min injecton by intravenously; 0.36-0.42; settings: in vivo, iv, 0.5 h; how it was run: as §1
Rattus norvegicus [11] = experiment: Distribution of radioactivity in blood tissues of Sprague-Dawley rats after 30 min injecton by intravenously; 0.69-0.84; settings: in vivo, iv, 0.5 h; how it was run: as §1
Rattus norvegicus [12] = experiment: Distribution of radioactivity in blood tissues of Sprague-Dawley rats after 15 min injecton by intravenously; 0.95-1.06; settings: in vivo, iv, 0.25 h; how it was run: as §1
Rattus norvegicus [13] = experiment: Distribution of radioactivity in brain tissues of Sprague-Dawley rats after 60 min injecton by intravenously; 0.05-0.06; settings: in vivo, iv, 1 h; how it was run: as §1
Rattus norvegicus [14] = experiment: Distribution of radioactivity in lung tissues of Sprague-Dawley rats after 60 min injecton by intravenously; 0.36-0.44; settings: in vivo, iv, 1 h
Rattus norvegicus [15] = experiment: Distribution of radioactivity in lung tissues of Sprague-Dawley rats after 15 min injecton by intravenously; 0.77-0.86; settings: in vivo, iv, 0.25 h
Rattus norvegicus [16] = experiment: Distribution of radioactivity in kidney tissues of Sprague-Dawley rats after 60 min injecton by intravenously; 0.99-1.24; settings: in vivo, iv, 1 h
Rattus norvegicus [17] = experiment: Distribution of radioactivity in kidney tissues of Sprague-Dawley rats after 15 min injecton by intravenously; 1.59-2.03; settings: in vivo, iv, 0.25 h
Rattus norvegicus [18] = experiment: Distribution of radioactivity in kidney tissues of Sprague-Dawley rats after 30 min injecton by intravenously; 1.67-2.11; settings: in vivo, iv, 0.5 h
Rattus norvegicus [19] = experiment: Distribution of radioactivity in liver tissues of Sprague-Dawley rats after 5 min injecton by intravenously; 0.73-1.45; settings: in vivo, iv
Rattus norvegicus [20] = experiment: Distribution of radioactivity in liver tissues of Sprague-Dawley rats after 30 min injecton by intravenously; 1.57-1.66; settings: in vivo, iv, 0.5 h
Rattus norvegicus [21] = experiment: Distribution of radioactivity in blood tissues of Sprague-Dawley rats after 5 min injecton by intravenously; 0.58-1.17; settings: in vivo, iv; how it was run: as §1
Rattus norvegicus [22] = experiment: Distribution of radioactivity in brain tissues of Sprague-Dawley rats after 5 min injecton by intravenously; 0.35-0.72; settings: in vivo, iv; how it was run: as §1
Rattus norvegicus [23] = experiment: Distribution of radioactivity in brain tissues of Sprague-Dawley rats after 30 min injecton by intravenously; 0.18-0.36; settings: in vivo, iv, 0.5 h; how it was run: as §1
Rattus norvegicus [24] = experiment: Distribution of radioactivity in heart tissues of Sprague-Dawley rats after 15 min injecton by intravenously; 0.52-0.62; settings: in vivo, iv, 0.25 h; how it was run: as §1
Rattus norvegicus [25] = experiment: Distribution of radioactivity in liver tissues of Sprague-Dawley rats after 30 min injection by intravenously; value ranges from 1.77-2.08; settings: in vivo, iv, 0.5 h
Rattus norvegicus [26] = experiment: Distribution of radioactivity in brain tissues of Sprague-Dawley rats after 5 min injection by intravenously; value ranges from 0.28-0.37; settings: in vivo, iv; how it was run: as §1
[27] = Brain to blood ratio in Sprague-Dawley rats after 60 min injection by intravenously; settings: rat, brain and blood, iv; how it was run: as §1
Rattus norvegicus [28] = experiment: Distribution of radioactivity in kidney tissues of Sprague-Dawley rats after 5 min injection by intravenously; value ranges from 3.18-4.74; settings: in vivo, iv
[29] = Brain to blood ratio in Sprague-Dawley rats after 15 min injection by intravenously; settings: rat, brain and blood, iv; how it was run: as §1
[30] = Brain to blood ratio in Sprague-Dawley rats after 5 min injection by intravenously; settings: rat, brain and blood, iv; how it was run: as §1
Rattus norvegicus [31] = experiment: Distribution of radioactivity in blood tissues of Sprague-Dawley rats after 30 min injection by intravenously; value ranges from 0.73-0.85; settings: in vivo, iv, 0.5 h; how it was run: as §1
Rattus norvegicus [32] = experiment: Distribution of radioactivity in heart tissues of Sprague-Dawley rats after 60 min injection by intravenously; value ranges from 0.64-0.86; settings: in vivo, iv, 1 h
Rattus norvegicus [33] = experiment: Distribution of radioactivity in blood tissues of Sprague-Dawley rats after 15 min injection by intravenously; value ranges from 0.97-1.12; settings: in vivo, iv, 0.25 h; how it was run: as §1
Rattus norvegicus [34] = experiment: Distribution of radioactivity in lung tissues of Sprague-Dawley rats after 60 min injection by intravenously; value ranges from 0.61-0.86; settings: in vivo, iv, 1 h
Rattus norvegicus [35] = experiment: Distribution of radioactivity in heart tissues of Sprague-Dawley rats after 15 min injection by intravenously; value ranges from 0.89-1.24; settings: in vivo, iv, 0.25 h; how it was run: as §1
Rattus norvegicus [36] = experiment: Distribution of radioactivity in kidney tissues of Sprague-Dawley rats after 30 min injection by intravenously; value ranges from 1.56-1.83; settings: in vivo, iv, 0.5 h
Rattus norvegicus [37] = experiment: Distribution of radioactivity in heart tissues of Sprague-Dawley rats after 30 min injection by intravenously; value ranges from 0.75-1.03; settings: in vivo, iv, 0.5 h; how it was run: as §1
Rattus norvegicus [38] = experiment: Distribution of radioactivity in lung tissues of Sprague-Dawley rats after 30 min injection by intravenously; value ranges from 0.86-1.13; settings: in vivo, iv, 0.5 h
Rattus norvegicus [39] = experiment: Distribution of radioactivity in heart tissues of Sprague-Dawley rats after 5 min injection by intravenously; value ranges from 1.24-1.46; settings: in vivo, iv
Rattus norvegicus [40] = experiment: Distribution of radioactivity in blood tissues of Sprague-Dawley rats after 60 min injection by intravenously; value ranges from 0.54-0.63; settings: in vivo, iv, 1 h; how it was run: as §1
Rattus norvegicus [41] = experiment: Distribution of radioactivity in kidney tissues of Sprague-Dawley rats after 60 min injection by intravenously; value ranges from 1.17-1.48; settings: in vivo, iv, 1 h
Rattus norvegicus [42] = experiment: Distribution of radioactivity in lung tissues of Sprague-Dawley rats after 15 min injection by intravenously; value ranges from 1.05-1.5; settings: in vivo, iv, 0.25 h
Rattus norvegicus [43] = experiment: Distribution of radioactivity in liver tissues of Sprague-Dawley rats after 60 min injection by intravenously; value ranges from 1.12-1.44; settings: in vivo, iv, 1 h
Rattus norvegicus [44] = experiment: Distribution of radioactivity in blood tissues of Sprague-Dawley rats after 5 min injection by intravenously; value ranges from 1.38-1.5; settings: in vivo, iv; how it was run: as §1
[45] = Brain to blood ratio in Sprague-Dawley rats after 30 min injection by intravenously; settings: rat, brain and blood, iv; how it was run: as §1
Rattus norvegicus [46] = experiment: Distribution of radioactivity in liver tissues of Sprague-Dawley rats after 5 min injection by intravenously; value ranges from 2.98-3.22; settings: in vivo, iv
Rattus norvegicus [47] = experiment: Distribution of radioactivity in brain tissues of Sprague-Dawley rats after 15 min injection by intravenously; value ranges from 0.20-0.25; settings: in vivo, iv, 0.25 h; how it was run: as §1
Rattus norvegicus [48] = experiment: Distribution of radioactivity in lung tissues of Sprague-Dawley rats after 5 min injection by intravenously; value ranges from 1.35-1.74; settings: in vivo, iv
Rattus norvegicus [49] = experiment: Distribution of radioactivity in kidney tissues of Sprague-Dawley rats after 15 min injection by intravenously; value ranges from 2.24-3.12; settings: in vivo, iv, 0.25 h
Rattus norvegicus [50] = experiment: Distribution of radioactivity in liver tissues of Sprague-Dawley rats after 15 min injection by intravenously; value ranges from 2.43-2.92; settings: in vivo, iv, 0.25 h
Rattus norvegicus [51] = experiment: Distribution of radioactivity in brain tissues of Sprague-Dawley rats after 60 min injection by intravenously; value ranges from 0.15-0.19; settings: in vivo, iv, 1 h; how it was run: as §1
Rattus norvegicus [52] = experiment: Distribution of radioactivity in brain tissues of Sprague-Dawley rats after 30 min injection by intravenously; value ranges from 0.17-0.20; settings: in vivo, iv, 0.5 h; how it was run: as §1

Distribution (Rattus norvegicus [1]): 0.54%
Distribution (Rattus norvegicus [2]): 0.62%
Distribution (Rattus norvegicus [3]): 0.24%
Distribution (Rattus norvegicus [4]): 1.57%
Distribution (Rattus norvegicus [5]): 0.43%
Distribution (Rattus norvegicus [6]): 0.97%
Distribution (Rattus norvegicus [7]): 0.86%
Distribution (Rattus norvegicus [8]): 1.6%
Distribution (Rattus norvegicus [9]): 0.63%
Distribution (Rattus norvegicus [10]): 0.39%
Distribution (Rattus norvegicus [11]): 0.77%
Distribution (Rattus norvegicus [12]): 0.99%
Distribution (Rattus norvegicus [13]): 0.06%
Distribution (Rattus norvegicus [14]): 0.39%
Distribution (Rattus norvegicus [15]): 0.81%
Distribution (Rattus norvegicus [16]): 1.12%
Distribution (Rattus norvegicus [17]): 1.81%
Distribution (Rattus norvegicus [18]): 1.8%
Distribution (Rattus norvegicus [19]): 1.16%
Distribution (Rattus norvegicus [20]): 1.6%
Distribution (Rattus norvegicus [21]): 0.94%
Distribution (Rattus norvegicus [22]): 0.58%
Distribution (Rattus norvegicus [23]): 0.27%
Distribution (Rattus norvegicus [24]): 0.57%
Compound: Nc1ccc([125I])cc1

Distribution (Rattus norvegicus [25]): 1.89%
Distribution (Rattus norvegicus [26]): 0.32%
Kp at 1 h [27]: 0.29
Distribution (Rattus norvegicus [28]): 4.19%
Kp at 0.25 h [29]: 0.21
Kp at 5 min [30]: 0.22
Distribution (Rattus norvegicus [31]): 0.77%
Distribution (Rattus norvegicus [32]): 0.72%
Distribution (Rattus norvegicus [33]): 1.03%
Distribution (Rattus norvegicus [34]): 0.66%
Distribution (Rattus norvegicus [35]): 1.08%
Distribution (Rattus norvegicus [36]): 1.72%
Distribution (Rattus norvegicus [37]): 0.86%
Distribution (Rattus norvegicus [38]): 0.97%
Distribution (Rattus norvegicus [39]): 1.37%
Distribution (Rattus norvegicus [40]): 0.57%
Distribution (Rattus norvegicus [41]): 1.28%
Distribution (Rattus norvegicus [42]): 1.2%
Distribution (Rattus norvegicus [43]): 1.24%
Distribution (Rattus norvegicus [44]): 1.42%
Kp at 0.5 h [45]: 0.23
Distribution (Rattus norvegicus [46]): 3.1%
Distribution (Rattus norvegicus [47]): 0.22%
Distribution (Rattus norvegicus [48]): 1.48%
Distribution (Rattus norvegicus [49]): 2.54%
Distribution (Rattus norvegicus [50]): 2.63%
Distribution (Rattus norvegicus [51]): 0.17%
Distribution (Rattus norvegicus [52]): 0.18%
Compound: CN1C=CCC(C(=O)NCCc2ccc([125I])cc2)=C1
